Assay [1] relates to 45 receptors, channels, and transporters. Nature of the assay: PDSP off-target binding screen at 45 receptors, channels and transporters. Particulars: at 10 μM.
The test system of assay [2] is mouse middle cerebral artery occlusion (MCAO) model of ischemic stroke. The assay is described as follows: MCAO ischemic stroke model, cerebral infarct volume. It is filed as in vivo.
Assay [3] shares this test system. Particulars: mice, 1 mg/kg/day × 3 days, administered 4 h after onset of stroke; cited from earlier work.
Assay [4] relates to P2X7R. Particulars: cited from earlier work.
For assay [5], the system named is mP2X4R. Particulars: cited from earlier work.
In assay [6] the test system is mouse middle cerebral artery occlusion (MCAO) model of ischemic stroke. Nature of the assay: Open-field test after MCAO. It is filed as in vivo. The conditions noted are these: middle-aged mice after MCAO; vs vehicle; over 4 weeks. An outline of the steps:
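The model used 60 min right MCAO in middle-aged male and female C57BL/6 mice. Test compound or PBS vehicle was infused by osmotic minipump for 3 days. Testing was at baseline and on post-MCAO days 2, 7, 14, 21 and 28. Mice started from a corner of a 16″ acrylic box and explored ~10 min. Total photobeam breaks and center-zone break percentage were recorded. This test preceded rotarod by 1 h. Data are mean ± S.D.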

For assay [7] the test system is unchanged. The assay is described as follows: Rotarod test after MCAO. It is filed as in vivo. Particulars: middle-aged mice after MCAO; 4–40 rpm, 5 min; over 4 weeks. The gist of the method: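 Middle-aged male and female C57BL/6 mice underwent 60 min right MCAO. They received test compound or PBS by osmotic minipump for 3 days. Rotarod was done at baseline and on post-MCAO days 2, 7, 14, 21 and 28, 1 h after open-field testing. The rod accelerated 4–40 rpm over 5 min. Each mouse had two trials 30 min apart, and mean latency to fall (s) was used. Data are mean ± S.D.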

The test system is the same in assay [8]. Nature of the assay: Novel Object Recognition Task. Format: in vivo. The conditions noted are these: middle-aged mice, 4 weeks after MCAO; dose of 3 mg/kg; p < 0.05 vs Veh.
The test system of assay [9] is primary human monocyte-derived macrophages. Nature of the assay: Calcium influx assay on human monocyte-derived macrophages. It is filed as cell-based. The conditions noted are these: ATP 50 μM, 15 min pretreatment. An outline of the steps: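 Monocytes came from fresh whole blood of healthy donors. They were matured 5–7 days in RPMI with GM-CSF (5 ng/mL), then seeded at 10^4 cells/dish for ≥24 h. Cells were loaded with Calbryte 590 AM for 60 min in HBSS/HEPES and washed. They were pretreated 15 min with test compound (0, 0.1, 0.3, 0.6, 1, 3 μM), then stimulated with ATP 50 μM. Confocal images were taken every 6 s for up to 4 min, and peak Ca2+ amplitude was quantified.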

Assay [10] deals with T1, hP2X1R (Homo sapiens, UniProt P51575).
T1 sequence (P51575 1-399): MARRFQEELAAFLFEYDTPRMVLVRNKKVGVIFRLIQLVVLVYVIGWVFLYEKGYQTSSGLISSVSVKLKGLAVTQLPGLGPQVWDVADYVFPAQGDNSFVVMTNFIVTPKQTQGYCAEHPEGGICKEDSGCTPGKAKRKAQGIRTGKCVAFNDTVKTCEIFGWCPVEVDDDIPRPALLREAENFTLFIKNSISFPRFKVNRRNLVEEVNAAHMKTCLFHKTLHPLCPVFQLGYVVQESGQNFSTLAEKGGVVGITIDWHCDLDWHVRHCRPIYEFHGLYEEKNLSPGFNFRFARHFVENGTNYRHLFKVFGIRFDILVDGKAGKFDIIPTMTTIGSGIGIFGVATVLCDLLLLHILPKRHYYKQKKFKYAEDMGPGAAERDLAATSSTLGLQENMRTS
Nature of the assay: cell-based. The conditions noted are these: CHO-K1, read-out: hP2X1R % inhib.

Where [11] appears, read: young adult male mice, 5 mg/kg/day × 3 days continuous infusion, 3 days after stroke, vs Veh.
The mark [12] stands for this setting: young adult male mice (8–12 weeks), doses of 1.5 and 3.0 mg/kg/day × 3 days continuous infusion (Alzet minipump), 3 days after stroke, vs Veh.

Take `Cc1ccc2c3c(ccc2c1)N(c1cccc(-c2noc(=S)[n-]2)c1)C(=O)CC(=O)N3.[Na+]` [Compound 22c]: the “off-target binding at 45 receptors, channels, and transporters” value (from here on “off-target binding at 45 receptors”) in [1] was “no significant interactions”. In assay [2] (setting [11]), the cortical infarct volume entry is “not significant”, the striatal infarct volume result is “not significant” and the “total hemispheric infarct volume” value is on record as “moderate but significant decrease”.

With `O=C1CN=C(c2cccc(Br)c2)c2oc3ccccc3c2N1` [Compound 3, 5-(3-bromophenyl)-1,3-dihydro-2H-benzofuro[3,2-e][1,4]diazepin-2-one], the stroke infarct size result in [3] is reported as “reduced”.

In the case of `O=C1CC(=O)N(c2cccc(-c3noc(=S)[n-]3)c2)c2ccc3ccccc3c2N1.[Na+]` [Compound 5, 5-(3-(5-Thioxo-4,5-dihydro-1,2,4-oxadiazol-3-yl)phenyl)-1,5-dihydro-2H-naphtho[1,2-b][1,4]diazepine-2,4(3H)-dione], the “off-target binding at 45 receptors” value in assay [1] is reported as “no significant interactions”. Moreover, the “activity at the P2X7R” value in [4] is “inactive”. Further, the “potency in blocking mP2X4R effects in vitro compared with hP2X4R” value in [5] is on record as “as potent”.

For `CCN(CC)CC.O=C1CC(=O)N(c2cccc(-c3noc(=S)[nH]3)c2)c2cc(Br)c3ccccc3c2N1` [Compound 21d, 7-Bromo-5-(3-(5-thioxo-4,5-dihydro-1,2,4-oxadiazol-3-yl)-phenyl)-1,5-dihydro-2H-naphtho[1,2-b][1,4]diazepine-2,4(3H)-dione], the “off-target binding at 45 receptors” value in assay [1] is listed as “no significant interactions”.

Take `CCN(CC)CC.O=C1CC(=O)N(c2ccnc(-c3noc(=S)[nH]3)c2)c2ccc3ccccc3c2N1` [Compound 21u, 5-(2-(5-Thioxo-4,5-dihydro-1,2,4-oxadiazol-3-yl)pyridin-4-yl)-1,5-dihydro-2H-naphtho[1,2-b][1,4]diazepine-2,4(3H)-dione]: in assay [2] (neuroprotective and neuro-rehabilitative properties), the “effective dose in murine MCAO ischemic stroke model” value came out at 1.5 mg/kg. Besides, in assay [2] (setting [12]), the cortical infarct volume entry is reported as “significantly reduced” and the “total hemispheric infarct volume” value was “significantly reduced”. Further, in assay [6], the “total exploratory behavior (total beam breaks, open-field task)” value was “did not show any differences”. The “motor coordination and balance (rotarod)” value in assay [7] was “did not improve”. In addition, in [8], the “learning and memory function (NORT)” value is recorded as “significant retention of memory”. Besides, the “inhibition of ATP-induced increase in calcium influx” value in assay [9] (HMDM of healthy subjects) is recorded as “dose-dependent (0–3 μM) inhibition”. For the same compound, the “doses giving a significant decrease of the peak Ca2+ amplitude” value in [9] (vs ATP only) is ≥ 0.6 µM.

For `CC(=O)NCc1ccc2ccc3c(c2c1)NC(=O)CC(=O)N3c1cccc(-c2noc(=S)[nH]2)c1` [Compound 21i, N-((2,4-Dioxo-5-(3-(5-thioxo-4,5-dihydro-1,2,4-oxadiazol-3-yl)-phenyl)-2,3,4,5-tetrahydro-1H-naphtho[1,2-b][1,4]diazepin-10-yl)-methyl)acetamide], the inhibition at 30 µM in [10] is ≤ 31%.

For `O=C1CC(=O)N(c2cccc(-c3noc(=S)[nH]3)n2)c2ccc3ccccc3c2N1` [Compound 21v, 5-(6-(5-Thioxo-4,5-dihydro-1,2,4-oxadiazol-3-yl)pyridin-2-yl)-1,5-dihydro-2H-naphtho[1,2-b][1,4]diazepine-2,4(3H)-dione], the inhibition at 30 µM in [10] is ≤ 31%.

Source of the values: PMC9653265 (Journal of medicinal chemistry, 2022).
